The values below come from ChEMBL document CHEMBL1126070, “Bisquinolines. 1. N,N-bis(7-chloroquinolin-4-yl)alkanediamines with potential against chloroquine-resistant malaria” (J Med Chem, 1992).

The structures appear in SMILES notation.

The nature of test [1]: Resistance index was measured as the ratio of IC50 of Plasmodium falciparum W-2 clone / IC50 of P. falciparum D-6 clone. It is filed as functional. The gist of the method: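 P. falciparum clones D-6 (mefloquine-resistant) and W-2 (CQ-, pyrimethamine-, sulfadoxine- and quinine-resistant) were tested in parallel. Compounds were dissolved in DMSO and serially diluted in culture medium. Infected erythrocytes at 0.25–0.5% parasitemia were added to a final 1.5% hematocrit. IC50 for each clone came from inhibition of tritiated hypoxanthine uptake, and the index is IC50(W-2)/IC50(D-6).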

Test [2] concerns Plasmodium falciparum. As to the kind of experiment: In vitro activity against Plasmodium falciparum D6. It is filed as functional, organism-based. The gist of the method:
(§1)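 Test compounds dissolved in DMSO and serially diluted in culture medium. Erythrocytes at 0.25 to 0.5% parasitemia added in 96-well microdilution plates to a final hematocrit of 1.5%. Activity indexed by inhibition of [3H]hypoxanthine uptake. IC50 derived from this uptake.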

In test [3] the test system is Plasmodium berghei. As to the kind of experiment: In vivo antimalarial activity against Plasmodium berghei infected mice (Mus musculus) at 40 mg/kg. It is filed as functional.
The test system of test [4] is Plasmodium berghei. As to the kind of experiment: In vivo antimalarial activity against Plasmodium berghei infected mice (Mus musculus) at 160 mg/kg. It is filed as functional.
For test [5], the system named is Plasmodium falciparum. As to the kind of experiment: In vitro activity against Plasmodium falciparum W-2. It is filed as functional, organism-based. The gist of the method:
as §1

Test [6] concerns Plasmodium berghei. As to the kind of experiment: In vivo antimalarial activity against Plasmodium berghei infected mice (Mus musculus) at 640 mg/kg. It is filed as functional.
Test [7] has as its system Plasmodium berghei. Nature of the test: In vivo antimalarial activity against Plasmodium berghei infected mice (Mus musculus) at 640 mg/kg; C-1. It is filed as functional, organism-based. Also noted: dose 640 mg/kg.
In test [8] the test system is Plasmodium berghei. Nature of the test: In vivo antimalarial activity against Plasmodium berghei infected mice (Mus musculus) at 320 mg/kg.
Test [9] relates to Plasmodium berghei. As to the kind of experiment: In vivo antimalarial activity against Plasmodium berghei infected mice (Mus musculus) at 640 mg/kg; Skin lesions at injection site. It is filed as functional, organism-based. Also noted: dose 640 mg/kg. The settings on record: Skin of body. Put shortly: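 P. berghei (KBG 173) infected male mice, 5 per dose, given a single subcutaneous dose 3 days post-infection. Injection sites examined for skin lesions.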

Broadly, the IC50 is the point on the concentration scale where inhibition reaches its midpoint. Low readings indicate greater potency in that assay, high ones weaker potency in that assay. Regarding `Clc1ccc2c(NCCCCCCCCCCNc3ccnc4cc(Cl)ccc34)ccnc2c1`, the Resistance index in test [1] was 0.6. The values for the IC50 in the test with Plasmodium falciparum [2] and with Plasmodium falciparum [5] were 5.7 nM and 3.4 nM, respectively. In addition, the values for the T-C in the test with Plasmodium berghei [3], with Plasmodium berghei [4] and with Plasmodium berghei [6] were 0.2 days, 0.2 days and 0.6 days, respectively.

For the compound `Clc1ccc2c(NCCCNc3ccnc4cc(Cl)ccc34)ccnc2c1`, the Resistance index in test [1] is 5.5. Further, the IC50 with Plasmodium falciparum [2] amounted to 15 nM; in the test on Plasmodium falciparum [5], 83 nM. Further, the T-C in the test with Plasmodium berghei [3] came out at 0.2 days; with Plasmodium berghei [4], 0.4 days; in the test on Plasmodium berghei [6], 1.2 days.

For the compound `CCN(CC)CCCC(C)Nc1ccnc2cc(Cl)ccc12` (configuration not stated) [CHLOROQUINE], the T-C in the test on Plasmodium berghei [4] and in the test on Plasmodium berghei [6] was greater than 60 days throughout.

For `Clc1ccc2c(NCCCCCCCCNc3ccnc4cc(Cl)ccc34)ccnc2c1`, in test [1], the Resistance index stood at 0.6. The IC50 came to 5.6 nM in the test with Plasmodium falciparum [2] and 3.1 nM in the test on Plasmodium falciparum [5]. For the same compound, the T-C with Plasmodium berghei [3] is -0.2 days; in the test with Plasmodium berghei [4] it was 1 days; with Plasmodium berghei [7], “Curative-1”.

Regarding `Clc1ccc2c(NCCCCCCCNc3ccnc4cc(Cl)ccc34)ccnc2c1`, in test [1], the Resistance index came to 2.3. The IC50 is 1.9 nM in the test on Plasmodium falciparum [2] and 4.3 nM in the test on Plasmodium falciparum [5]. In addition, the figures for the T-C with Plasmodium berghei [3] and in the test with Plasmodium berghei [4] were 2.6 days and 7.2 days, respectively.

On to `CC(CCCNc1ccnc2cc(Cl)ccc12)CNc1ccnc2cc(Cl)ccc12` (configuration not stated), for which the Resistance index in test [1] was 1.1. Also, the results for the IC50 with Plasmodium falciparum [2] and with Plasmodium falciparum [5] were 2.7 nM and 3 nM, respectively. In addition, the T-C in the test on Plasmodium berghei [3] was 1.2 days; with Plasmodium berghei [4] it was 3.6 days; in the test with Plasmodium berghei [6] it was greater than 60 days.

For `Clc1ccc2c(NC3CCCCC3Nc3ccnc4cc(Cl)ccc34)ccnc2c1` (configuration not stated), the T-C with Plasmodium berghei [8] is greater than 60 days; in the test on Plasmodium berghei [3], 8.5 days; in the test on Plasmodium berghei [4] it was greater than 60 days. Further, in test [1], the Resistance index worked out at 1.4. The IC50 with Plasmodium falciparum [2] was determined as 1 nM; in the test with Plasmodium falciparum [5] it was 1.4 nM.

As for `Clc1ccc2c(NCCCCCCNc3ccnc4cc(Cl)ccc34)ccnc2c1`, the Resistance index in test [1] amounted to 1.1. Besides, the IC50 in the test with Plasmodium falciparum [2] came out at 21 nM; with Plasmodium falciparum [5], 23 nM. The T-C was 0.4 days in the test on Plasmodium berghei [3], 3.9 days with Plasmodium berghei [4] and greater than 60 days in the test with Plasmodium berghei [6].

For `Clc1ccc2c(NCCCCCCCCCNc3ccnc4cc(Cl)ccc34)ccnc2c1`, the T-C entry was “Lesions 15A” in the test with Plasmodium berghei [9], 3.1 days in the test with Plasmodium berghei [3] and 7.4 days in the test with Plasmodium berghei [4]. Moreover, in test [1], the Resistance index is 0.8. The IC50 in the test on Plasmodium falciparum [2] came out at 3 nM; in the test on Plasmodium falciparum [5], 2.3 nM.

For the compound `Clc1ccc2c(NCCNc3ccnc4cc(Cl)ccc34)ccnc2c1`, in test [1], the Resistance index worked out at 1.6. Moreover, the IC50 with Plasmodium falciparum [2] was found to be 17 nM; with Plasmodium falciparum [5], 27 nM. Besides, the values for the T-C in the test on Plasmodium berghei [3], with Plasmodium berghei [4] and with Plasmodium berghei [6] were 0 days, 0.4 days and 1.4 days, respectively.

Take `Clc1ccc2c(N3CCN(CCCN4CCN(c5ccnc6cc(Cl)ccc56)CC4)CC3)ccnc2c1` [PIPERAQUINE]: the Resistance index in test [1] was 1.9. In addition, the figures for the IC50 in the test on Plasmodium falciparum [2] and in the test with Plasmodium falciparum [5] were 8.3 nM and 16 nM, respectively.

Regarding `CC(CNc1ccnc2cc(Cl)ccc12)Nc1ccnc2cc(Cl)ccc12` (configuration not stated), the Resistance index in [1] was found to be 1.1. Also, the IC50 with Plasmodium falciparum [2] amounted to 3.5 nM; with Plasmodium falciparum [5], 3.9 nM. For the same compound, the values for the T-C with Plasmodium berghei [3], in the test on Plasmodium berghei [4] and with Plasmodium berghei [6] were 3.4 days, 5.7 days and greater than 60 days, respectively.

`Clc1ccc2c(NCCCCCNc3ccnc4cc(Cl)ccc34)ccnc2c1`: the Resistance index in test [1] worked out at 1.5. Further, the IC50 is 2.5 nM in the test with Plasmodium falciparum [2] and 3.8 nM in the test on Plasmodium falciparum [5]. The T-C with Plasmodium berghei [3] was 1 days; in the test on Plasmodium berghei [4] it was 5.1 days; with Plasmodium berghei [6] it was greater than 60 days.

Take `Clc1ccc2c(NCCCCCCCCCCCCNc3ccnc4cc(Cl)ccc34)ccnc2c1`: the Resistance index in test [1] worked out at 0.5. Also, the results for the IC50 in the test on Plasmodium falciparum [2] and in the test with Plasmodium falciparum [5] were 60 nM and 31 nM, respectively. For the same compound, the T-C is 0 days with Plasmodium berghei [3], -0.2 days in the test on Plasmodium berghei [4] and 0 days with Plasmodium berghei [6].

Take `Clc1ccc2c(NCCCCNc3ccnc4cc(Cl)ccc34)ccnc2c1`: in [1], the Resistance index came to 0.2. Moreover, the figures for the IC50 in the test with Plasmodium falciparum [2] and with Plasmodium falciparum [5] were 390 nM and 81 nM, respectively. Further, the T-C in the test with Plasmodium berghei [3] is 0.5 days; with Plasmodium berghei [4], 2.3 days; in the test on Plasmodium berghei [6] it was 5.6 days.
